Assay results as given in ChEMBL document CHEMBL4402603, “Structure-Activity Relationship of SPOP Inhibitors against Kidney Cancer” (J Med Chem, 2020).

Tests used:
[1] = target: Speckle-type POZ protein (Homo sapiens) (UniProt O43791); assay: Binding affinity to recombinant N-terminal GST/His-tagged MATH binding domain SPOP (unknown origin) expressed in Escherichia coli BL21 (DE3) assessed as change in melting temperature at 10 fold compound incubated for 15 mins by nano differential scanning fluorimetry (reference value: -1.7 degreeC)
A498 [2] = assay: Antiproliferative activity against human A498 cells assessed as reduction in cell viability at 30 uM incubated for 72 hrs by MTT assay relative to control; format: functional; conditions: A498, 72 h
Outline: (§1)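 MTT read-out. Cells seeded at 1,000-2,200/well, grown 12 hr at 37 °C, then compound added for 72 hr. MTT for 4 hr, formazan dissolved in DMSO, absorbance at 490 nm. Untreated-cell OD taken as 100% proliferation; inhibition reported at 30 μM.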

OS-RC-2 [3] = assay: Antiproliferative activity against human OS-RC2 cells assessed as reduction in cell viability at 30 uM incubated for 72 hrs by MTT assay relative to control; format: functional; conditions: OS-RC-2, 72 h; outline: as §1
[4] = target: Speckle-type POZ protein (Homo sapiens) (UniProt O43791); assay: Binding affinity to recombinant N-terminal GST/His-tagged MATH binding domain SPOP (unknown origin) expressed in Escherichia coli BL21 (DE3) assessed as change in melting temperature at 20 fold compound incubated for 15 mins by nano differential scanning fluorimetry (reference value: -3.8 degreeC)
A498 [5] = assay: Antiproliferative activity against human A498 cells assessed as reduction in cell viability incubated for 72 hrs by MTT assay; format: functional, cell-based; conditions: A498, 72 h
Outline: (§2)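 MTT read-out. Cells seeded at 1,000-2,200/well, grown 12 hr at 37 °C before compound, then exposed 72 hr. MTT for 4 hr, formazan dissolved in DMSO, A490 read. Untreated cells = 100% proliferation. IC50 quantitated; mean ± SD, n = 3.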

OS-RC-2 [6] = assay: Antiproliferative activity against human OS-RC2 cells assessed as reduction in cell viability incubated for 72 hrs by MTT assay; format: functional, cell-based; conditions: OS-RC-2, 72 h; outline: as §2

Speckle-type POZ protein (Homo sapiens), sequence (O43791 whole entry, the tested form may be a part): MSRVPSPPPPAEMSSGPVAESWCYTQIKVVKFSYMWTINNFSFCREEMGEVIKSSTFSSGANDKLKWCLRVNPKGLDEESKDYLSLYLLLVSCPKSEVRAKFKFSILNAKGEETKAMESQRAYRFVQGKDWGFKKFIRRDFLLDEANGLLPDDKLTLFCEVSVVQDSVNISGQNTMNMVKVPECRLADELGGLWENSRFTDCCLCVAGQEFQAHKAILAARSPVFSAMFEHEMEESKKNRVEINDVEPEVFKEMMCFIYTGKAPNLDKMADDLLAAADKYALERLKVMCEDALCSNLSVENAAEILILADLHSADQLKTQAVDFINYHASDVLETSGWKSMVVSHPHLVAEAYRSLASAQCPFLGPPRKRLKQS

Structure (SMILES) | ΔTm [1] | inhibition at 30 µM (A498 [2]) | inhibition at 30 µM (OS-RC-2 [3]) | ΔTm [4] | IC50 (A498 [5]) | IC50 (OS-RC-2 [6])
Cc1cccn2c(=O)c3cc(C(=O)NCCCc4ccccc4)c(=N)n(CCc4cccs4)c3nc12 | 2.8 °C | 62% | 58% | 2.6 °C |  | 
CCOC(=O)c1cc2c(=O)n3cccc(C)c3nc2n(Cc2ccco2)c1=N |  | 59% | 56% |  |  | 
Cc1cccn2c(=O)c3cc(C(=O)NCCCN4CCOCC4)c(=N)n(Cc4ccccc4)c3nc12 |  | 58% | 46% |  |  | 
CCOC(=O)c1cc2c(=O)n3cccc(C)c3nc2n(Cc2ccccc2)c1=N |  | 24% | 26% |  |  | 
Cc1cccn2c(=O)c3cc(C(=O)NCc4ccccc4)c(=N)n(CCc4cccs4)c3nc12 |  | 60% | 50% |  |  | 
Cc1cccn2c(=O)c3cc(C(=O)NCC4CCCO4)c(=N)n(CCc4cccs4)c3nc12 (stereo not given) |  | 86% | 83% |  |  | 
Cc1cccn2c(=O)c3cc(C(=O)O)c(=N)n(Cc4ccccc4)c3nc12 |  | 20% | 32% |  |  | 
CCOC(=O)c1cc2cnccc2n(CCc2ccccc2)c1=O |  | 14% | 15% |  |  | 
CCOC(=O)c1cc2c(=O)n3cccc(C)c3nc2n(-c2ccc(F)cc2)c1=N | 1.7 °C | 33% | 16% | 1.9 °C |  | 
N=c1c(C(=O)NCCCN2CCOCC2)cc2c(=O)n3ccccc3nc2n1CCc1cccs1 |  | 62% | 56% |  |  | 
CCOC(=O)c1cc2c(=O)n3cccc(C)c3nc2n(C(C)C)c1=N |  | 27% | 23% |  |  | 
Cc1cccn2c(=O)c3cc(C(=O)NCCCN4CCOCC4)c(=N)n(-c4ccccc4)c3nc12 |  | 12% | 23% |  |  | 
CCOC(=O)c1cc2c(=O)n3cccc(C)c3nc2n(CCc2cccs2)c1=N | 4.9 °C | 38% | 49% | 5.3 °C |  | 
Cc1cccn2c(=O)c3cc(C(=O)NCCCN4CCOCC4)c(=N)n(CCCc4ccccc4)c3nc12 |  | 90% | 91% |  | 2.6 µM | 5.1 µM
O=C(O)c1cc2cnccc2n(CCc2ccccc2)c1=O |  | 21% | 15% |  |  | 
Cc1cccn2c(=O)c3cc(C(=O)NCCCN4CCOCC4)c(=N)n(C(C)C)c3nc12 |  | 11% | 15% |  |  | 
CCN(CC)CCNC(=O)c1cc2cccnc2n(CCc2ccccc2)c1=O |  | 13% | 30% |  |  | 
Cc1cccn2c(=O)c3cc(C(=O)O)c(=N)n(Cc4ccco4)c3nc12 |  | 24% | 16% |  |  | 
C#CCn1c(=N)c(C(=O)NCCCN2CCOCC2)cc2c(=O)n3cccc(C)c3nc21 |  | 37% | 37% |  |  | 
Cc1cccn2c(=O)c3cc(C(=O)O)c(=N)n(CCc4ccc(Cl)cc4)c3nc12 |  | 57% | 30% |  |  | 
Cc1cccn2c(=O)c3cc(C(=O)NCCCN4CCOCC4)c(=N)n(CCCN4CCOCC4)c3nc12 |  | 27% | 35% |  |  | 
Cc1cccn2c(=O)c3cc(C(=O)O)c(=N)n(C(C)C)c3nc12 |  | 18% | 22% |  |  | 
Cc1ccn2c(=O)c3cc(C(=O)NCCCN4CCOCC4)c(=N)n(CCc4cccs4)c3nc2c1 |  | 75% | 77% |  |  | 
Cc1cccn2c(=O)c3cc(C(=O)O)c(=N)n(CCc4cccs4)c3nc12 |  | 25% | 37% |  |  | 
Cc1cccn2c(=O)c3cc(C(=O)O)c(=N)n(-c4ccc(F)cc4)c3nc12 |  | 18% | 33% |  |  | 
CCOC(=O)c1cc2c(=O)n3cccc(C)c3nc2n(CCc2ccc(C)cc2)c1=N | 0.8 °C | 51% | 49% | 1.5 °C |  | 

Structure (SMILES) | ΔTm [1] | inhibition at 30 µM (A498 [2]) | inhibition at 30 µM (OS-RC-2 [3]) | ΔTm [4] | IC50 (A498 [5]) | IC50 (OS-RC-2 [6])
Cc1cccn2c(=O)c3cc(C(=O)NCCCN4CCOCC4)c(=N)n(C)c3nc12 |  | 59% | 62% |  |  | 
Cc1cccn2c(=O)c3cc(C(=O)NCCCN4CCOCC4)c(=N)n(C4CCCCC4)c3nc12 |  | 37% | 22% |  |  | 
CCOC(=O)c1cc2c(=O)n3cccc(C)c3nc2n(-c2ccccc2)c1=N |  | 51% | 10% |  |  | 
Cc1cccn2c(=O)c3cc(C(=O)O)c(=N)n(CCc4ccccc4)c3nc12 | 2.3 °C | 13% | 28% | 3.7 °C |  | 
O=C(NCCc1ccc(F)cc1)c1cc2cccnc2n(CCc2ccccc2)c1=O |  | 8% | 14% |  |  | 
CCCn1c(=N)c(C(=O)NCCCN2CCOCC2)cc2c(=O)n3cccc(C)c3nc21 |  | 57% | 66% |  | 6.4 µM | 5.2 µM
Cc1cccn2c(=O)c3cc(C(=O)NCCCN4CCOCC4)c(=N)n(-c4ccc(Cl)cc4)c3nc12 |  | 17% | 38% |  |  | 
Cc1cccn2c(=O)c3cc(C(=O)NCCCN4CCOCC4)c(=N)n(CCc4c[nH]c5ccccc45)c3nc12 |  | 55% | 51% |  |  | 
Cc1cccn2c(=O)c3cc(C(=O)NCCc4ccc(F)cc4)c(=N)n(CCc4cccs4)c3nc12 |  | 12% | 21% |  |  | 
O=C(O)c1cc2cccnc2n(CCc2ccccc2)c1=O |  | 33% | 24% |  |  | 
CCCn1c(=N)c(C(=O)O)cc2c(=O)n3cccc(C)c3nc21 |  | 21% | 29% |  |  | 
O=C(NCCc1ccc(F)cc1)c1cc2cnccc2n(CCc2ccccc2)c1=O |  | 25% | 16% |  |  | 
Cc1cccn2c(=O)c3cc(C(=O)NCCN4CCOCC4)c(=N)n(CCc4cccs4)c3nc12 | 3.1 °C | 86% | 82% | 3.3 °C |  | 
Cc1cccn2c(=O)c3cc(C(=O)NCCCN4CCOCC4)c(=N)n(Cc4ccncc4)c3nc12 |  | 48% | 35% |  |  | 
Cc1cccn2c(=O)c3cc(C(=O)O)c(=N)n(-c4ccccc4)c3nc12 |  | 24% | 16% |  |  | 
CCCn1c(=N)c(C(=O)OCC)cc2c(=O)n3cccc(C)c3nc21 |  | 38% | 35% |  |  | 
Cc1cccn2c(=O)c3cc(C(=O)NCCO)c(=N)n(CCc4cccs4)c3nc12 |  | 83% | 81% |  |  | 
CCN(CC)CCNC(=O)c1cc2cnccc2n(CCc2ccccc2)c1=O |  | 38% | 11% |  |  | 
Cc1cccn2c(=O)c3cc(C(=O)NCCCN4CCOCC4)c(=N)n(CCOc4ccccc4)c3nc12 |  | 50% | 36% |  |  | 
Cc1ccc(CCn2c(=N)c(C(=O)O)cc3c(=O)n4cccc(C)c4nc32)cc1 |  | 51% | 31% |  |  | 
Cc1cccn2c(=O)c3cc(C(=O)NCCCN4CCOCC4)c(=N)n(CCc4ccccc4F)c3nc12 |  | 61% | 74% |  |  | 
Cc1cccn2c(=O)c3cc(C(=O)NCCCN4CCOCC4)c(=N)n(CCN4CCOCC4)c3nc12 |  | 35% | 40% |  |  | 
CCOC(=O)c1cc2c(=O)n3cccc(C)c3nc2n(CCc2ccccc2)c1=N |  | 24% | 20% |  |  | 
CCOC(=O)c1cc2cccnc2n(CCc2ccccc2)c1=O |  | 15% | 19% |  |  | 
CCOC(=O)c1cc2c(=O)n3cccc(C)c3nc2n(CCc2ccc(Cl)cc2)c1=N | 0.8 °C | 42% | 48% | 1.6 °C |  | 
